Peptide text beside a SMILES is read from it.
Tests used:
Mu-type opioid receptor [1] = target: T1, Mu-type opioid receptor (Cavia porcellus, UniProt P97266); experiment: Displacement of [3H]DAMGO from mu opioid receptor of guinea pig brain membrane
Mu-type opioid receptor [2] = target: T1, Mu-type opioid receptor; experiment: Inhibitory concentration of compound against mu opioid receptor in guinea pig ileum assay; assay type: tissue-based
In short: (§1)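 Electrically stimulated tissue in Krebs bicarbonate, 37 °C, 95% O2/5% CO2, 0.1 Hz, supramaximal voltage. MVD used male ICR mouse vas deferens, Mg-free buffer, 0.5 g tension, 2.0 ms pulses. GPI used male Hartley guinea pig ileum myenteric plexus strips, 1 g tension, 0.4 ms pulses. Cumulative agonist doses, 3 min each. IC50 from Hill fit to mean inhibition data, 2–4 tissues.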

[3] = target: Delta-type opioid receptor (Mus musculus, UniProt P32300); experiment: Inhibitory concentration against delta opioid receptor in mouse vas deferens assay; assay type: tissue-based; in short: as §1
[4] = target: Opioid receptors; mu & delta (UniProt P41143+P35372); experiment: Ratio of IC50 against mu opioid to IC50 against delta opioid receptor; in short: as §1
Sequence of Opioid receptors; mu & delta (P35372 whole entry, looked up): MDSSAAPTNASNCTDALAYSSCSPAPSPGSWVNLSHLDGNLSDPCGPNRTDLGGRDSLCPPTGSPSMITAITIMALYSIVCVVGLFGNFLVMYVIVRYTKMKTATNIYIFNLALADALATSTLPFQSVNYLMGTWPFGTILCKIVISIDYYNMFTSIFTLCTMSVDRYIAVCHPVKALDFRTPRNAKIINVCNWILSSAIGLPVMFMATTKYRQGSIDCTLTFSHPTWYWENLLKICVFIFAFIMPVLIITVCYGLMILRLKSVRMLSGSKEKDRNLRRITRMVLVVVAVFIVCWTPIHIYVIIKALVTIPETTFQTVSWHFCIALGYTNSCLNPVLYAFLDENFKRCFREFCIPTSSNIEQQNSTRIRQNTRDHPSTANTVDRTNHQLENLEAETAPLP
Sequence of Opioid receptors; mu & delta (P41143 whole entry, looked up): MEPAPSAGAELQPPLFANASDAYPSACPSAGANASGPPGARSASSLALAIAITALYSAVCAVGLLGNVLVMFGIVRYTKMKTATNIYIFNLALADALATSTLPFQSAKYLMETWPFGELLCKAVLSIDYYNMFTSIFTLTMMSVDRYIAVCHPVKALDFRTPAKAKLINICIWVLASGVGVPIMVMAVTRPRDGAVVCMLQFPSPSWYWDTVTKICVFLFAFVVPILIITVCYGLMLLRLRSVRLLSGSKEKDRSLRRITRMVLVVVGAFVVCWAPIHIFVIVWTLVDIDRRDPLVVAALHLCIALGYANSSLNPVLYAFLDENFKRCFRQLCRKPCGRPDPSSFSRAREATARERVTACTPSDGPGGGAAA

T1 sequence (P97266 whole entry): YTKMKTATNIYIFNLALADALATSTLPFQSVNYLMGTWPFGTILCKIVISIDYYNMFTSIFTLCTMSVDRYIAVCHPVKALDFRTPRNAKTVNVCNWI
Sequence of Delta-type opioid receptor (P32300 whole entry): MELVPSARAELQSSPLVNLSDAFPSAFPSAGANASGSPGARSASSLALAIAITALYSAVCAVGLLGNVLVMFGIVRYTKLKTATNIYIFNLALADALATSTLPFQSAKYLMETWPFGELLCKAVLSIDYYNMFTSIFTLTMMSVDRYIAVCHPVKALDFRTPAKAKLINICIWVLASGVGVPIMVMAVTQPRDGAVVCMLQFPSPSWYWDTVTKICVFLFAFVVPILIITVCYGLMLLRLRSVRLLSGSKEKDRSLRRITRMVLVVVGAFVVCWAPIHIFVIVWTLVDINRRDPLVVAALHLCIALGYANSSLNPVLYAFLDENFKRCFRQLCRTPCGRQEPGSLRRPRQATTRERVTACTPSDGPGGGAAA

Row | SMILES | Ki (Mu-type opioid receptor [1]) [nM] | IC50 (Mu-type opioid receptor [2]) [nM] | IC50 [3] [nM] | Ratio [4]
1 | CC1(C)SSC[C@H](NC(=O)[C@H]2NCC[C@@H]2c2ccc(O)cc2)C(=O)N[C@@H](Cc2ccccc2)C(=O)N[C@@H]1C(=O)O | 110 | 770 | 1.6 | 480
2 | CC1(C)SSC[C@H](NC(=O)C2NCC[C@@H]2c2ccc(O)cc2)C(=O)N[C@@H](Cc2ccccc2)C(=O)N[C@@H]1C(=O)O (single isomer, unassigned) | 10000 |  |  | 
3 | CC1(C)SSC[C@H](NC(=O)[C@@H]2Cc3ccc(O)cc3CN2)C(=O)N[C@@H](Cc2ccccc2)C(=O)N[C@@H]1C(=O)O (HELM PEPTIDE1{[O=C([C@@H]1Cc2ccc(O)cc2CN1)[*:2]].C.F.[Pen]}$PEPTIDE1,PEPTIDE1,2:R3-4:R3$$$V2.0) | > 10000 |  |  | 
4 | CC1(C)SSC[C@H](NC(=O)[C@]2(N)CCc3cc(O)ccc3C2)C(=O)N[C@@H](Cc2ccccc2)C(=O)N[C@@H]1C(=O)O | 230 | 1800 | 110 | 16
5 | CC1(C)SSC[C@H](NC(=O)[C@@H](N)Cc2ccc(O)cc2)C(=O)N[C@@H](Cc2ccccc2)C(=O)N[C@@H]1C(=O)O |  |  | 4.2 | 
6 | CC1(C)SSC[C@H](NC(=O)[C@H]2NCC[C@H]2c2ccc(O)cc2)C(=O)N[C@@H](Cc2ccccc2)C(=O)N[C@@H]1C(=O)O | 720 | 12000 | 75 | 160
7 | CC1(C)SSC[C@H](NC(=O)[C@@]2(N)Cc3ccc(O)cc3C2)C(=O)N[C@@H](Cc2ccccc2)C(=O)N[C@@H]1C(=O)O | 840 | > 10000 | 340 | > 29
8 | CC1(C)SSC[C@H](NC(=O)C2(N)Cc3ccc(O)cc3C2)C(=O)N[C@@H](Cc2ccccc2)C(=O)N[C@@H]1C(=O)O (single isomer, unassigned) | > 10000 |  |  | 
9 | CC1(C)SSC[C@H](NC(=O)[C@@](C)(N)Cc2ccc(O)cc2)C(=O)N[C@@H](Cc2ccccc2)C(=O)N[C@@H]1C(=O)O (HELM PEPTIDE1{[C[C@](N)(Cc1ccc(O)cc1)C(=O)[*:2]].C.F.[Pen]}$PEPTIDE1,PEPTIDE1,2:R3-4:R3$$$V2.0) | > 10000 |  |  | 
10 | CC1(C)SSC[C@H](NC(=O)C2(N)CCc3cc(O)ccc3C2)C(=O)N[C@@H](Cc2ccccc2)C(=O)N[C@@H]1C(=O)O (single isomer, unassigned) | 310 | 4300 | 340 | 13
11 | CC1(C)SSC[C@H](NC(=O)C2NCC[C@H]2c2ccc(O)cc2)C(=O)N[C@@H](Cc2ccccc2)C(=O)N[C@@H]1C(=O)O (single isomer, unassigned) | 4440 |  |  | 

From ChEMBL document CHEMBL1127294, “Development of a model for the delta opioid receptor pharmacophore. 1. Conformationally restricted Tyr1 replacements in the cyclic delta receptor selective tetrapeptide Tyr-c[D-Cys-Phe-D-Pen]OH (JOM-13)” (J Med Chem, 1994)
